Type in all cases: cell-based
Assay [1] has as its target T1, Hypoxia inducible factors; HIF-1-alpha, HIF-2-alpha (Homo sapiens, UniProt Q16665+Q99814). Briefly: Inhibition of hypoxia-induced HIF1 activation in human T47D cells after 16 hrs by pTK-HRE3-luciferase reporter gene assay. Summed up:
(§1)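 Reporter: T47D cells electroporated with pTK-HRE3-luc (140 V, 70 ms, 1 pulse), plated 4.5 × 10^4 cells/well, after 24 h pretreated with serial dilutions for 30 min at 37 °C, then hypoxia (1% O2/5% CO2/94% N2) for 16 h at 37 °C. Luciferase read from lysates; triplicate wells, means ± SD. pGL3-Control cells run as counter-screen.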
On the technique in general: Reporter assays use an easily measured gene product as a stand-in for the process of interest.

In assay [2] the target is T1, Hypoxia inducible factors; HIF-1-alpha, HIF-2-alpha. The experiment in a line: Inhibition of hypoxia-induced HIF1 activation in human T47D cells at 100 nM after 16 hrs by pTK-HRE3-luciferase reporter gene assay. Summed up: as §1
Assay [3] shares this target. The experiment in a line: Inhibition of 1,10-phenathroline-induced HIF1 activation in human T47D cells after 16 hrs at >=10 nM by pTK-HRE3-luciferase reporter gene assay. On the set-up: scale not given: the % may be the effect or the level left. Summed up:
(§2)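 T47D cells electroporated with pTK-HRE3-luc (140 V, 70 ms, 1 pulse), plated 4.5 × 10^4 cells/well, after 24 h given a dilution series for 30 min at 37 °C, then 10 µM 1,10-phenanthroline for 16 h at 37 °C. Luciferase read from cell lysates; quadruplicate wells. Specificity counter-screen used pGL3-Control-transfected cells.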

The target is the same in assay [4]. The experiment in a line: Inhibition of 1,10-phenathroline-induced HIF1 activation in human T47D cells after 16 hrs at >=30 nM by pTK-HRE3-luciferase reporter gene assay. On the set-up: scale not given: the % may be the effect or the level left. Summed up:
as §2

Assay [5] deals with T47D. Briefly: Inhibition of hypoxia-induced VEGF production in human T47D cells after 16 hrs by ELISA. Summed up: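 T47D cells at 3 × 10^4 cells/well, 30 min compound pretreatment, then 16 h hypoxia (1% O2). Secreted VEGF measured in conditioned medium by sandwich ELISA (OD450, 540 nm correction) against a standard curve. Values normalized to viable cell number from Neutral Red uptake (OD540 minus 630 nm, cell-number standard curve). Quadruplicate; mean ± SEM; ANOVA with Fisher's PLSD.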

Assay [6] concerns the target T1, Hypoxia inducible factors; HIF-1-alpha, HIF-2-alpha. The experiment in a line: Inhibition of hypoxia-induced HIF1 activation in human T47D cells at 10 nM after 16 hrs by pTK-HRE3-luciferase reporter gene assay. The method, boiled down:
as §1

The target of assay [7] is Hypoxia-inducible factor 1-alpha (Homo sapiens) (UniProt Q16665). The experiment in a line: Inhibition of hypoxia-induced nuclear HIF1 alpha level in human T47D cells at 10 to 100 nM preincubated for 30 mins before addition of hypoxia measured after 4 hrs by Western blotting. The method, boiled down: (§3)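 Seeded at 1.7 × 10^5 cells/cm2 overnight, T47D cells got 10 or 100 nM for 30 min, then 4 h of hypoxia or 10 µM 1,10-phenanthroline at 37 °C. Nuclear extracts prepared by NP-40 lysis and 500 mM KCl extraction, separated on 7% SDS-PAGE. Blots probed with anti-HIF-1α (1:500), stripped, reprobed for HIF-1β (1:1500); ABC/ECL detection, Ponceau-S loading check.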
In general terms: In western blotting, separated proteins are transferred to a membrane and probed.

Assay [8] shares this target. The experiment in a line: Inhibition of 1,10-phenathroline-induced nuclear HIF1 alpha level in human T47D cells at 10 to 100 nM preincubated for 30 mins before addition of 1,10-phenathroline measured after 4 hrs by Western blotting. The method, boiled down: as §3
Assay [9] deals with T47D. The experiment in a line: Inhibition of hypoxia-induced nuclear HIF1 beta level in human T47D cells at 10 to 100 nM preincubated for 30 mins before addition of hypoxia measured after 4 hrs by Western blotting. The method, boiled down: as §3
Assay [10] has as its system T47D. The experiment in a line: Inhibition of 1,10-phenathroline-induced nuclear HIF1 beta level in human T47D cells at 10 to 100 nM preincubated for 30 mins before addition of 1,10-phenathroline measured after 4 hrs by Western blotting. The method, boiled down:
as §3

The source made the active and inactive calls. The rule behind the calls is not given here.

Chain of Hypoxia-inducible factor 1-alpha (Homo sapiens) (Q16665 whole entry, looked up): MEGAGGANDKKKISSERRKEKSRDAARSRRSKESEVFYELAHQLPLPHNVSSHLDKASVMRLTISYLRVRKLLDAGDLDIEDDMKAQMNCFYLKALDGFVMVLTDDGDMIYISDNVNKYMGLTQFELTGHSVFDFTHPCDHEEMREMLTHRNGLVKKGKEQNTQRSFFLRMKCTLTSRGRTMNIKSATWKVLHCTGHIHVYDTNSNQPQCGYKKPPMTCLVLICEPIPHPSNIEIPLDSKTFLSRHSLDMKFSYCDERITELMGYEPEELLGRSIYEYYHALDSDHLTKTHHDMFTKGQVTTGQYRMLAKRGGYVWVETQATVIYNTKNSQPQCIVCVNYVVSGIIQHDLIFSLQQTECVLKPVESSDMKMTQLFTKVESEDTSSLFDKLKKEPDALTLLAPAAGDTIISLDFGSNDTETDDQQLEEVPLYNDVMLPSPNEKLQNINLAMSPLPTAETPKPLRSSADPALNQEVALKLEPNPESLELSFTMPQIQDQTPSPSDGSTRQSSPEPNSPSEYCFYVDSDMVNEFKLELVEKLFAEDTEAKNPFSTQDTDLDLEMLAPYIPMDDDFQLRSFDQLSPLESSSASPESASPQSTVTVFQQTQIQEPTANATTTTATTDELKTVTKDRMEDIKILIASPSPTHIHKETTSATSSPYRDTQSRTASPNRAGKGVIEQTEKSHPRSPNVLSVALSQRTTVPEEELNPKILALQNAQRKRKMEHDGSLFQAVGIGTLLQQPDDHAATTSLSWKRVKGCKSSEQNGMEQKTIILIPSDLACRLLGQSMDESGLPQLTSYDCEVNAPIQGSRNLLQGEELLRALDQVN

What is called IC50 is the concentration that inhibits the measured activity by half. In turn, `COc1cc([C@@H](O)[C@@H](C)Oc2ccc([C@H]3O[C@H](c4ccc(O[C@H](C)[C@H](O)c5ccc6c(c5)OCO6)c(OC)c4)[C@H](C)[C@H]3C)cc2OC)ccc1O` (mixture of isomers) [4-O-DEMETHYLMANASSANTIN B] yielded an IC50 in assay [1] of 30 nM. Also, the result (in assay [2]; in the assay with T47D [5]) was Active. For the same compound, the Activity in assay [3] and in assay [4] was under 50% throughout.
In assay [1], `COc1ccc([C@@H](O)[C@@H](C)Oc2ccc([C@H]3O[C@H](c4ccc(O[C@H](C)[C@H](O)c5ccc6c(c5)OCO6)c(OC)c4)[C@H](C)[C@H]3C)cc2OC)cc1OC` (relative stereo) [MANASSANTIN B] yielded an IC50 of 3 nM. Besides, the result (in assay [6]; in the assay with T47D [5]; in assay [7]) was Active. Moreover, the Activity in assay [3] and in [4] was under 50% in each case. The outcome (in assay [8]; in the assay with T47D [9]; with T47D [10]) was inactive.

For the origin of these results see ChEMBL document CHEMBL1151197, “Molecular-targeted antitumor agents: the Saururus cernuus dineolignans manassantin B and 4-O-demethylmanassantin B are potent inhibitors of hypoxia-activated HIF-1” (J Nat Prod, 2004).
